Screening data as filed in PubChem BioAssay.
BaF3 parental: counter-screen for JAK2V617F inhibitors: parental Ba/F3 viability inhibitors. CellTiter-Glo ATP luminescence. inhibition, % at 5.6 µM. 220,000 tested, 1.1% active;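 active = inhibition above a per-campaign cutoff, the mean inhibition of all tested compounds plus 3 SD, cut at about 27% in these data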;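 note: 0% = DMSO wells and 100% = JAK Inhibitor I control wells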
bCat nuc transl: beta-catenin nuclear translocation modulation; nuclear translocation activity, % at 5 µM; HeLa beta-catenin nuclear translocation, immunofluorescence imaging; AID 1665; 190,000 tested, 0.3% active;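 active = nuclear translocation activity above 50% at 5 µM, with a well cell count of 50 or more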;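 note: per-cell ratio of nuclear to cytoplasmic median beta-catenin stain intensity; plate controls were DMSO negative control for no effect and GSK-3 inhibitor IX positive control for full effect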
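assay system = human HeLa cells, endogenous beta-catenin | times = compound treatment 24 h, 37°C, 5% CO2 | detection = Anti-beta-catenin immunofluorescence on PFA-fixed, Triton-permeabilized cells, DAPI nuclei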
Ba/F3 V617F tox: lowers viability of Ba/F3 cells expressing EpoR and JAK2V617F; ATP luminescence; inhibition, % at 5.6 µM; 220,000 tested, 1.1% active; AID 1446;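 active = inhibition above the campaign mean plus 3 SD over all tested compounds, cut at about 24% in these data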;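 note: cytokine-independent growth of Ba/F3 cells driven by EpoR plus mutant JAK2; 0% = DMSO-treated cells and 100% = JAK inhibitor I control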
IEC-6 tox: kills IEC-6 intestinal cells in KLF5 counter-screen | 290,000 tested, 0.78% active | IEC-6 cytotoxicity, luminescence viability | inhibition, % at 5 µM | AID 1825; in the data active = inhibition above about 22%;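 note: 0% = plate median of test compound wells and 100% = cytotoxic reference compound wells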
APP 5UTR inh: APP translation inhibition; SH-SY5Y APP 5'UTR-luciferase reporter, luminescence; inhibition, % at 2 µM; 190,000 tested, 0.82% active; AID 1285;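 active = inhibition above a set limit, derived from the sample mean plus 3 SD, cut at about 45% in these data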
MT stabilize HCS: microtubule stabilization, imaging screen | HeLa tubulin immunostaining HCS, 24 h; share of cells brighter than vehicle mean+2SD | % tubulin-high responders, % at 10 µM | 200,000 tested, 0.83% active;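 active = plate Z-score above 3 for both tubulin-high and condensed-nucleus cell shares, with cell loss under 80%, at 10 µM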;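 note: anti alpha tubulin signal scored within the nucleus-defined area of each cell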
The depositor's hits bear a star; x = no result given. Rows were chosen to be rich in hits. Some 2.2% of all compounds tested hit in one or more screens of this group.

SMILES	BaF3 parental	bCat nuc transl	Ba/F3 V617F tox	IEC-6 tox	APP 5UTR inh	MT stabilize HCS
COc1ccc(Cc2n[nH]c(=S)n2NC(=O)Nc2ccc(Cl)c(Cl)c2)cc1	-1	0	-3	0	x	x
CCC(C)N(C(=O)COC(=O)CNC(=O)c1sc2ccccc2c1Cl)C1CCS(=O)(=O)C1 (stereo not given)	x	x	x	4	x	x
CCn1c(SCC(=O)NC2=NCCS2)nnc1C(C)NC(=O)c1ccc(Cl)cc1 (stereo not given)	x	x	x	-3	x	x
Cc1ccc(C)c(OCC(=O)Nc2ccc3c(c2)OCO3)c1C	0	x	-6	4	-15	23*
CCOC(=O)C1=C(C)N(c2ccc(C)cc2)C(=O)/C1=C\c1ccc(O)c(OC)c1	29*	-1	-5	1	x	x
Cc1cccc(NC(=O)NN2CCN(C)CC2)c1C	x	x	x	-2	x	x
COc1cc(S(=O)(=O)n2c(C)nc3ccccc32)ccc1F	7	x	0	11	0	28*
Nc1ccccc1SCC(=O)Nc1ccc2c(c1)OCCO2	x	x	x	-2	x	x
N=c1n(CCN2CCCC2)c2ccccc2n1CC(O)c1ccc(Cl)c(Cl)c1 (stereo not given)	104*	19	102*	101*	4	6
CCC(=O)Nc1cccc(-c2cnc3ccccc3n2)c1	5	x	3	0	-52	2
COc1ccc(-c2cn(Cc3ccc(C(=O)c4ccccc4)cc3)nn2)cc1	x	x	x	11	x	x
CCC(C(=O)Nc1ccc(C(=O)Nc2ccccc2C(=O)O)cc1)c1ccccc1 (stereo not given)	x	x	x	2	x	x
O=C(NC1CCCCC1)C(c1cccnc1)N(C(=O)CCl)c1cccc(Cl)c1 (stereo not given)	8	25	10	4	26	14*
Cn1c(-c2ccc3c(c2)OCO3)cnc1NCc1cccc(O)c1	90*	3	3	-1	-32	3
C(=C\c1ccccc1)/CSc1nnc(-c2cnccn2)n1Cc1ccco1	5	56*	4	3	-18	5
Cc1nnn(-c2nonc2N)c1C(=O)N/N=C/c1ccccc1O	6	2	0	6	64*	4
COc1ccc(OC)c(/C=N/Nc2nncn2/N=C/c2cc(OC)ccc2OC)c1	5	x	6	19	11	32*
Cc1cc(C)cc(N(CCC(=O)O)S(=O)(=O)c2ccc(Cl)cc2)c1	2	-2	5	4	-25	7
O=C(CCN1CCOCC1)Nc1cc(C(=O)Nc2ccc(Cl)cc2)ccc1N1CC2CC(C1)c1cccc(=O)n1C2 (stereo not given)	x	x	x	11	x	x
CCOc1ccc(CN=C(N)N=C(N)N)cc1Cl	27*	3	21	-1	-22	4
CCOC(=O)c1[nH]c(C)c(CN(C(C)=O)c2ccc(OCC)cc2)c1C	12	5	8	32*	-3	20*
CC1(C)Cc2nc(-c3ccccc3)nc(SCC(O)CO)c2CO1 (stereo not given)	61*	-1	1	3	x	x
COc1ccc(C(C(=O)NC2CCCC2)N(C(=O)CNC(=O)c2ccco2)c2cccnc2)cc1 (stereo not given)	x	x	x	-4	x	x
CC(C)(O)C#Cc1ccc([C@@H]2C[C@H]3CN(c4ccccc4)C(=O)[C@]34CCCN24)s1	5	1	2	4	82*	2
CCOc1ccc2c(c1)-c1c(ssc1=S)C(C)(C)N2C(=O)c1ccco1	3	68*	2	0	-3	13
SMILES	BaF3 parental	bCat nuc transl	Ba/F3 V617F tox	IEC-6 tox	APP 5UTR inh	MT stabilize HCS
S=C(Nc1ccccc1)Nc1nc2ccccc2n1CCOc1ccccc1	2	2	-3	1	-2	30*
CC1CCCC(NC(=O)C2CC(=O)N(Cc3ccccc3)C2)C1C (stereo not given)	x	x	x	3	x	x
COC(=O)c1ccc(CSc2nnc(Nc3ccccc3OC)s2)o1	41*	11	0	8	-20	34
COc1ccc(NC(=O)c2c(N)no[n+]2[O-])c(OC)c1	2	-1	-3	-2	15	3
CCc1nnc(N/N=C/c2ccc(-c3ccc([N+](=O)[O-])cc3)o2)n1N	6	1	1	10	14	3
CCOC(=O)c1c(C)[nH]c(-c2csc(C)n2)c1C	2	-1	0	-4	15	1
Cc1ccc(-n2c(-c3ccccc3)c[nH]c2=S)cc1	2	-2	-1	-7	-11	3
CN1c2cccc3cccc(c23)N(C)C1(C)C	58*	x	27*	5	3	2
CC1(C)NC(=O)N(CCCCOc2ccc(Cl)cc2)C1=O	2	-1	-5	4	8	2
COc1ccc(/C=N/NC(=O)c2ccc(Br)cc2)cc1Cn1cc(Cl)cn1	5	1	2	6	-4	4
CCOC(CNC(=O)CN1C(=O)COc2ccc(S(=O)(=O)N3CC(C)CC(C)C3)cc21)OCC (stereo not given)	x	x	x	-4	x	x
O=S(=O)(Cc1c(F)cccc1Cl)c1ncn[nH]1	3	0	-2	-2	3	3
C=C(C)COc1ccc(-c2n[nH]c(C)c2-c2ccc(OC)cc2)c(O)c1	0	6	0	-5	5	30*
Nn1c(=O)[nH]c2ccccc2c1=O	38*	1	-1	0	2	4
CC1(C)N=c2ccc([N+](=O)[O-])c(N)c2=[N+]1[O-]	63*	2	69*	-2	x	x
COCc1nc2ccccc2n1CCc1ccccc1	x	x	x	-1	x	x
Cc1ccc(C2CC(C(F)F)n3ncc(C(=O)Nc4cnn(Cc5ccccc5C)c4)c3N2)cc1 (stereo not given)	0	5	1	2	-2	28*
C(=N\Nc1nc2ccccc2[nH]1)/c1cccc2cccnc12	50*	-1	91*	0	x	x
COCCNC(=O)c1cccc(OC2CCN(Cc3ccccc3C)CC2)c1	x	x	x	5	x	x
Cc1ccc(NC(=S)NNC(=S)Nc2ccc(C)cc2C)cc1	30*	52*	82*	6	92*	9.8*
O=C1CC(c2ccccc2Br)c2cc3c(cc2N1)CCC3 (stereo not given)	5	1	0	-1	-11	21*
COc1ccc(CCNc2cc(N3CCN(C(=O)c4ccc(C)cc4)CC3)ccc2[N+](=O)[O-])cc1OC	43*	-2	1	-2	-7	3
Cc1cc(C)c(C)c(S(=O)(=O)N2CCCN(C)CC2)c1C	x	x	x	4	x	x
CC(=O)/C=C/n1c(=S)oc2ccccc21	5	-1	16	6	87*	2
CC(=O)c1cc2c(cc1NC(=O)c1ccc(C)cc1)OCCO2	x	x	x	12	x	x
CC(=O)OCCCNc1cc(Sc2ccc(Cl)cc2)c2nonc2c1[N+](=O)[O-]	2	1	-2	-15	51*	3
O=C1CC(Sc2nnc(-c3ccccc3O)o2)C(=O)N1c1ccccc1 (stereo not given)	7	-6	-2	3	37	3
